Compound activity from PubChem.
In the library only some 2.5% were active in any assay of this set; here they are far more common.
NadD inh – inhibitors of S. aureus NadD, primary screen, biochemical, colorimetric, uHTS. purified NadD enzyme, colorimetric absorbance read-out. 360,000 tested, 0.78% active. AID 602399, 2012. Nicotinate-nucleotide adenylyltransferase NadD (Staphylococcus aureus N315). inhibition, % at 20 µM; in the data active = inhibition above about 26%
SENP1 inh – human SENP1 catalytic domain inhibitors, primary screen, biochemical, FRET, uHTS. AID 624204, 2012. recombinant SENP1 catalytic domain, CyPet-SUMO1-YPet FRET cleavage. Sentrin-specific protease 1 (Homo sapiens), Q9P0U3. 360,000 tested, 0.21% active. inhibition, % at 10 µM;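 active = inhibition at least 30% at 10 µM, raw YFP signal under a set limit, fluorescence ratio 0.5 to 1.5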
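Assay system: hSENP1 catalytic domain, recombinant. Amount: SENP1 enzyme, 20 pM final. Schedule: 50 min reaction, RT, dark. Technique: FRET, CFP and YFP emission. Control set: no-enzyme wells low, DMSO-plus-enzyme wells high control.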
Beta2AR agonist – beta2AR agonists driving receptor internalization, primary screen, cell-based, FAP fluorogen, flow cytometry | Beta-2 adrenergic receptor (Homo sapiens), P07550 | response, % (concentration not given with the values) | AID 504454, 2011 | 340,000 tested, 0.43% active | Am2.2-beta2AR cells;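 active = response above a set limit, near 3 SD of response in nonfluorescent compounds, cut at about 42% in these data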
Target sequence (P07550 whole entry, looked up): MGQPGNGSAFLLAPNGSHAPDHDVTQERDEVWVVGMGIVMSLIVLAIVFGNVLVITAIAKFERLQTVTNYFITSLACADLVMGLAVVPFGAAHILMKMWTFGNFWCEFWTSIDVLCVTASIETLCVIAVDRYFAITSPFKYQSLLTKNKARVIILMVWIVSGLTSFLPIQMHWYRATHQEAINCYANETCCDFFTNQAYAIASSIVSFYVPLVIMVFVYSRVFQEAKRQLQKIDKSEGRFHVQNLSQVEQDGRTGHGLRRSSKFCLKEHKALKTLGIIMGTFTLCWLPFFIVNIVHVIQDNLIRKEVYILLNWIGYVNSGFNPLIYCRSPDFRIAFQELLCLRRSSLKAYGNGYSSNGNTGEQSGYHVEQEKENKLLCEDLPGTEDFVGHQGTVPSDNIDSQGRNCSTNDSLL
GRK2 aptamer HTS – compounds blocking aptamer binding on GRK2 – biochemical, human GRK2, bead flow cytometry, HTS, primary screen. AID 488847, 2010. inhibition of aptamer binding, % at 10 µM. FAM-aptamer displacement from GRK2. 330,000 tested, 0.59% active;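 active = inhibition of aptamer binding above 40%, roughly 3 SD of noise, on plates passing a quality check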;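 note: median bead fluorescence of bound FAM aptamer so fluorescent compounds give negative values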
ABHD5 PLIN5 PPI – ABHD5-PLIN5 interaction inhibitors, primary screen, cell lysate, split luciferase complementation, luminescence | inhibition, % at 4 µM | 360,000 tested, 0.78% active | Split G. princeps luciferase complementation, 4 h;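 active = inhibition above the mean inhibition across every tested compound plus 3 SD, cut at about 22% in these data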
Numbers stand for hits; n = inactive; x = no result given.

SMILES	NadD inh	SENP1 inh	Beta2AR agonist	GRK2 aptamer HTS	ABHD5 PLIN5 PPI
COc1ccc(NC(=O)/C(C#N)=C/c2ccc(Br)o2)cc1	n	n	n	67	n
Cc1ccsc1/C=N/N1CCN(Cc2ccccc2)CC1	n	n	n	n	n
N#CC1(Nc2ccc(S(N)(=O)=O)cc2)CCCC1	n	n	n	x	n
COc1ccc(CN(C)S(=O)(=O)c2nnc(NC(=O)c3cccc(OC)c3)s2)cc1	n	n	n	n	n
CC(/C=N\NC(=O)c1ccc2c(c1)OCO2)c1ccccc1 (centres undefined)	n	n	n	n	n
O=C(O)c1ccc(NS(=O)(=O)Cc2ccc(Cl)c(Cl)c2)cc1	n	n	n	x	n
Cc1c(Cl)cnc(NC(=O)COC(=O)/C=C/c2ccco2)c1Cl	n	n	n	x	n
Cc1c(C(=O)N/N=C/c2cccnc2)sc(=S)n1C	n	n	42	n	n
Clc1cccc(Cc2c(-c3cccc(Br)c3)nc3ccc(Cl)cn23)c1	n	n	x	x	n
Cc1ccc(NC(=O)CN2C(=O)S/C(=C\c3ccc(-c4cccc(C(=O)O)c4C)o3)C2=O)cc1C	35	n	n	x	n
CN1CCN(CC(=O)N2CCn3c4c(c5cc(C6CCCCC6)ccc53)CCCC42)CC1 (centres undefined)	n	n	n	n	23
CC1=Nc2nc(N3CCCCCC3)c(C#N)c3c4c(nc(c23)N1)N(c1ccc2ccccc2c1)C(=O)C4	55	n	n	n	n
Cc1cc(C(C#N)c2ccc(Cl)cc2)c(Cl)cc1NC(=O)c1cc(I)cc(I)c1O (centres undefined)	51.5	n	n	n	n
Cc1ccc(C(=O)CN(CCC(=O)O)S(=O)(=O)c2ccc([N+](=O)[O-])cc2)cc1	n	n	n	n	n
Oc1nc(Nc2cccc(Cl)c2)sc1/C=C1\C=Nc2ccccc21	n	n	n	n	n
CN(C(=O)c1cccc(NC(=O)Cc2cccc(NC(=O)C3CCN(C(=O)C4CCC4)CC3)c2)c1)C1CC1	n	n	n	x	n
CCc1ccccc1N1CC(C(=O)N2Cc3ccccc3CC2C(N)=O)CC1=O (centres undefined)	n	n	n	n	n
CCCCNc1c(-c2ccc(SC(C)CC)c(OC)c2)nc2ccc(Cl)cn12 (centres undefined)	n	n	52	n	n
COc1cc2oc3ccc(C#Cc4ccccn4)cc3c(=O)c2cc1OC	n	n	70.6	n	n
CCOc1ccc(Nc2c3ccccc3nc3ccccc23)cc1	n	n	52	n	n
CC1=C(C)/C(=N\OS(=O)(=O)c2ccccc2)C=CC1=O	n	n	n	n	62.2
CCOC(=O)c1c(-c2ccc(C)o2)csc1NC(=O)CSc1nncs1	n	n	n	n	47
CCC(C)Sc1cccc(-c2nc3ccc(Cl)cn3c2NCc2ccccc2)c1 (centres undefined)	31	n	n	n	n
COc1ccc(C(=O)/C(C#N)=N/Nc2ccc([N+](=O)[O-])cc2)cc1	n	n	46.5	n	n
O=C(COc1cc2oc(=O)c3c(c2cc1Cl)CCC3)Nc1ccc(CN2CCOCC2)cc1	n	n	42.3	n	n
SMILES	NadD inh	SENP1 inh	Beta2AR agonist	GRK2 aptamer HTS	ABHD5 PLIN5 PPI
COc1cc(C2C(C#N)=C(N)Oc3c2ccc2ccccc32)ccc1OCC(=O)Nc1ccccc1C (centres undefined)	n	n	n	n	n
CC1CN(C(=O)c2cccc(C(=O)N3CC(C)OC(C)C3)c2)CC(C)O1 (centres undefined)	n	n	n	n	n
Cc1ccc(C(=O)c2ccc(C)cc2)cc1	n	n	n	n	n
COc1ccc(/C=C/C(=O)NCCc2ccc(OC)c(OC)c2)cc1	n	n	n	n	n
CCCOc1ccc(C(=O)NNC(=O)CCNC(=O)c2ccco2)cc1OC	n	n	n	n	n
COc1cc2oc3ccc(C#Cc4ccc(N)cc4)cc3c(=O)c2cc1OC	n	n	n	n	n
COc1ccc(NC(=O)Nc2ccc3c(c2)C(=O)N([C@H](C)CO)C[C@H](C)[C@@H](CN(C)Cc2ccc(Cl)c(Cl)c2)OCCCC[C@@H](C)O3)cc1	40	n	x	x	n
